These results are taken from ChEMBL document CHEMBL1938299, “Quinolinone-based agonists of S1P₁: use of a N-scan SAR strategy to optimize in vitro and in vivo activity” (Bioorg Med Chem Lett, 2012).

Series [1] is described as follows: Apparent permeability of the compound in pig LLC-PK1 cells. Format: ADME, cell-based, Sus scrofa. The method, boiled down:
(§1)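 LLC-PK1 porcine proximal tubule cell monolayers; apparent permeability (Papp) of test compound through the cells measured, along with efflux ratio.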

Series [2] can be described thus: Intrinsic clearance in rat liver microsomes assessed per mg of protein after 30 mins. As to conditions: read-out: CLH. It counts as ADME, Microsome. The essentials:
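Test compound incubated with rat liver microsomes for 30 min. Percent turnover measured and used to estimate intrinsic clearance.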

The target in series [3] is T1, Sphingosine 1-phosphate receptor 3 (Homo sapiens, UniProt Q99500). The series can be described thus: Agonist activity at human S1P3 receptor expressed in CHO-K1 cells co-expressing Gq/i5 G-protein assessed as calcium mobilization by FLIPR assay. Format: functional, cell-based.
T1 sequence (Q99500 whole entry): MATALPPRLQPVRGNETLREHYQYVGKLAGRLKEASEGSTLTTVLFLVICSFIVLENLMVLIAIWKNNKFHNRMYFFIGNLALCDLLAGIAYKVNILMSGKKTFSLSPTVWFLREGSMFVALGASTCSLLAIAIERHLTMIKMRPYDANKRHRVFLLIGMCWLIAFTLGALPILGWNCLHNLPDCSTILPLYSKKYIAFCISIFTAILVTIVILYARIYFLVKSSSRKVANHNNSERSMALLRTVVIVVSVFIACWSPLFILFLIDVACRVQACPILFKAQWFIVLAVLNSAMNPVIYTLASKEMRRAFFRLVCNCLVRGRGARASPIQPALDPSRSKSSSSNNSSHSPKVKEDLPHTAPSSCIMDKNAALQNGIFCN
In series [4] the target is T2, Sphingosine 1-phosphate receptor 1 (Homo sapiens, UniProt P21453). The series can be described thus: Agonist activity at human S1P1 receptor expressed in human U2OS cells co-expressing eGFP assessed as receptor internalization into cytoplasm using Hoechst dye staining. Format: functional, cell-based.
T2 sequence (P21453 whole entry): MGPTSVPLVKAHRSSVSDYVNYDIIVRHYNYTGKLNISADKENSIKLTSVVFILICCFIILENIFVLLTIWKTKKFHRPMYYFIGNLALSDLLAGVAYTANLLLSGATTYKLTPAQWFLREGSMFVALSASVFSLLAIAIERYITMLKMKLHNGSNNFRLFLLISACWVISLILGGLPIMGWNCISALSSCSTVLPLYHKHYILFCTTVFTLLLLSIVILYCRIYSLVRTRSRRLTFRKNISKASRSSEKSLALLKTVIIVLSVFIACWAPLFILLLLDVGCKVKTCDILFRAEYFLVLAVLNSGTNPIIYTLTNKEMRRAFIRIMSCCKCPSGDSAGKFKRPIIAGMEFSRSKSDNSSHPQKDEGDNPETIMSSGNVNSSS
Series [5] concerns the target T2, Sphingosine 1-phosphate receptor 1. As to the kind of experiment: Agonist activity at human S1P1 receptor expressed in human U2OS cells co-expressing eGFP assessed as receptor internalization into cytoplasm using Hoechst dye staining relative to 1-(4-(6-benzylbenzofuran-2-yl)-3- fluorobenzyl)azetidine-3-carboxylic acid. Format: functional, cell-based.
For another series, the system named is Rattus norvegicus. The series can be described thus: Immunosuppressive activity in Lewis rat assessed as reduction in circulating peripheral lymphocyte count at 1 mg/kg, po after 24 hrs relative to control. Set-up: scale not given: the % may be the effect or the level left. It counts as functional. The essentials:
(§2)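 Female Lewis rats (N = 5/group) given a single oral dose (0.30, 1.0 or 3.0 mg/kg) in 20% Captisol or HPBCD, 1% HPMC, 1% Pluronic F68, pH 2.0 with MSA. At 24 h, blood lymphocytes were counted as percent of vehicle control and total plasma compound measured. Significance by ANOVA/Dunnett's test versus vehicle.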

Series [6] in a line: Solubility of the compound in phosphate-buffered saline at pH 7.4. Format: physicochemical. The essentials: (§3)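 Compound solubility measured separately in 0.010 M aqueous HCl, in PBS at pH 7.4, and in simulated intestinal fluid.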
Series [7] can be described thus: Solubility of the compound in simulated intestinal fluid at pH 7.4. Format: physicochemical. The essentials:
as §3

Series [8] is described as follows: Solubility of the compound in 0.010 M aqueous hydrogen chloride at pH 7.4. It counts as physicochemical. As to conditions: in the assay text read “hydrogen chloride” for “hydrogen chloride at pH 7.4”. The essentials:
as §3

Series [9] is described as follows: Plasma concentration in Lewis rat at 1 mg/kg, po after 24 hrs. It counts as ADME, organism-based. On the set-up: dose 1 mg/kg, route oral. The essentials:
as §2

The nature of series [10]: Efflux ratio of permeability in pig LLC-PK1 cells. It counts as ADME, cell-based, Sus scrofa. The essentials: as §1
Series [11] deals with T1, Sphingosine 1-phosphate receptor 3. As to the kind of experiment: Agonist activity at human S1P3 receptor expressed in CHO-K1 cells co-expressing Gq/i5 G-protein assessed as calcium mobilization by FLIPR assay relative to S1P. Format: functional, cell-based. The method, boiled down:
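Ca2+ mobilization in CHO-K1 cells expressing hS1P3 and a chimeric Gq/i5 G-protein. Efficacy expressed as % relative to S1P; compounds not reaching >10% of control activity reported as greater than the highest concentration tested.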

Values after ≈ are worked out from the molar mass of the structure shown. Some results are limits rather than exact numbers.

Take `Cn1cc(C(=O)Nc2cc(C(F)(F)F)c(-c3ccccc3)cn2)c(=O)c2ccccc21`: in [1], the Papp was under 1 ×10⁻⁶ cm/s. Besides, the microsomal CLint in series [2] was under 14 µL/min/mg. The EC50 in [3] is over 2500 nM; in series [4], 1100 nM. For the same compound, the Efficacy in series [5] was found to be 59%.
Take `CCCCCCCCCCCCC/C=C/[C@@H](O)[C@@H](N)COP(=O)(O)O`: in [4], the EC50 worked out at 18 nM. In addition, in [5], the Efficacy came out at 91%.
As to `Cn1cc(C(=O)Nc2ccc(-c3ccccc3)c(C(F)(F)F)n2)c(=O)c2ccccc21`, the apparent permeability (Papp) in series [1] was under 1 ×10⁻⁶ cm/s. Also, the microsomal CLint in series [2] is under 14 µL/min/mg. Besides, the Activity with Rattus norvegicus was found to be 7%. For the same compound, the EC50 in series [3] is over 2500 nM; in [4], 42 nM. The solubility in series [6] was under 1 µg/mL; in series [7], 2.3 µg/mL (≈ 5.43 µM); in [8], under 1 µg/mL. The Efficacy in [5] was determined as 120%. Also, the concentration at 24 h in [9] is 1.3 ng/mL.
Turning to `Cn1cc(C(=O)Nc2ccc(-c3ccncc3)c(C(F)(F)F)c2)c(=O)c2ccccc21`, the efflux ratio in series [10] is 1.5. For the same compound, the Papp in series [1] is 15 ×10⁻⁶ cm/s. The microsomal CLint in series [2] is 44 µL/min/mg. Moreover, the half-maximal effective concentration (EC50) in series [3] is over 2500 nM; in series [4], 450 nM. In addition, the solubility in [6] was 7.9 µg/mL (≈ 18.7 µM); in [7] it was 12 µg/mL (≈ 28.3 µM); in series [8], 6.4 µg/mL (≈ 15.1 µM). For the same compound, in [5], the Efficacy turned out to be 110%.
As to `Cn1cc(C(=O)Nc2ccc(-c3ccccn3)c(C(F)(F)F)n2)c(=O)c2cnccc21`, in [10], the efflux ratio came out at 1. Further, the Papp in [1] came to 15 ×10⁻⁶ cm/s. Besides, in series [2], the microsomal CLint was under 14 µL/min/mg. The Activity in the series with Rattus norvegicus is recorded as -32%. For the same compound, the EC50 in series [3] was over 2500 nM; in series [4], 210 nM. Moreover, the solubility is 3 µg/mL (≈ 7.05 µM) in series [6], 5.8 µg/mL (≈ 13.6 µM) in series [7] and over 200 µg/mL in series [8]. Moreover, the Efficacy in [5] is 130%. This compound came in with a concentration at 24 h in series [9] of 140 ng/mL.
In the case of `Cn1cc(C(=O)Nc2ccc(-c3ccccc3)c(C(F)(F)F)c2)c(=O)c2ccncc21`, the efflux ratio in series [10] came out at 1. For the same compound, the Papp in series [1] was determined as 3.4 ×10⁻⁶ cm/s. Besides, in [2], the microsomal CLint is under 14 µL/min/mg. For the same compound, the Activity in the series with Rattus norvegicus was -36%. Besides, the half-maximal effective concentration (EC50) was over 2500 nM in series [3] and 29 nM in series [4]. For the same compound, the results for the solubility in series [6], in [7] and in series [8] were 2.6 µg/mL (≈ 6.14 µM), 6.1 µg/mL (≈ 14.4 µM) and under 1 µg/mL, respectively. For the same compound, the Efficacy in series [5] is 120%. The concentration at 24 h in series [9] was 140 ng/mL.
For the compound `Cn1cc(C(=O)Nc2ccc(-c3ccccn3)c(C(F)(F)F)c2)c(=O)c2ccccc21`, in [10], the efflux ratio came out at 0.8. Besides, in series [1], the Papp is 11 ×10⁻⁶ cm/s. In addition, the microsomal CLint in series [2] is under 14 µL/min/mg. The Activity in the series on Rattus norvegicus is 25%. For the same compound, the EC50 was over 2500 nM in series [3] and 60 nM in series [4]. In addition, the figures for the solubility in series [6], in [7] and in series [8] were under 1 µg/mL, 5.2 µg/mL (≈ 12.3 µM) and 12 µg/mL (≈ 28.3 µM), respectively. Moreover, the Efficacy in series [5] stood at 110%. The concentration at 24 h in series [9] is 5.1 ng/mL.
`CCCCCCCCc1ccc(CC[C@](N)(CO)COP(=O)(O)O)cc1`: in series [11], the Efficacy stood at 35%.
With `Cn1cc(C(=O)Nc2ccc(-c3cccnc3)c(C(F)(F)F)c2)c(=O)c2ccccc21`, the efflux ratio in series [10] worked out at 1.6. Moreover, the Papp in [1] came out at 18 ×10⁻⁶ cm/s. For the same compound, the microsomal CLint in [2] was determined as 18 µL/min/mg. The EC50 in series [3] was over 2500 nM; in series [4] it was 310 nM. The solubility was under 1 µg/mL in series [6], 6.7 µg/mL (≈ 15.8 µM) in series [7] and 23 µg/mL (≈ 54.3 µM) in [8]. Moreover, in series [5], the Efficacy was 110%.
For `Cn1nc(C(=O)Nc2ccc(-c3ccccc3)c(C(F)(F)F)c2)c(=O)c2ccccc21`, the efflux ratio in [10] stood at 1.2. In series [1], the Papp turned out to be 2.3 ×10⁻⁶ cm/s. For the same compound, in [2], the microsomal CLint was under 14 µL/min/mg. For the same compound, the Activity with Rattus norvegicus is given as 6%. Further, the EC50 in series [3] was over 2500 nM; in series [4], 41 nM. Also, the values for the solubility in series [6], in series [7] and in series [8] were 1.6 µg/mL (≈ 3.78 µM), 12 µg/mL (≈ 28.3 µM) and under 1 µg/mL, respectively. In addition, the Efficacy in [5] stood at 130%. In series [9], this compound had a concentration at 24 h of 9.7 ng/mL.
Take `Cn1cc(C(=O)Nc2ccc(-c3ccccc3)c(C(F)(F)F)c2)c(=O)c2cccnc21`: in series [10], the efflux ratio was determined as 1.7. The apparent permeability coefficient (Papp) in series [1] is 2.2 ×10⁻⁶ cm/s. Also, in series [2], the microsomal CLint is under 14 µL/min/mg. The EC50 was over 2500 nM in [3] and 190 nM in [4]. Also, the solubility in [6] is under 1 µg/mL; in [7] it was 5.9 µg/mL (≈ 13.9 µM); in series [8] it was under 1 µg/mL. Further, the Efficacy in series [5] worked out at 100%.
In the case of `COc1ccncc1C(=O)NC(=O)Nc1ccc(-c2ccccc2)c(C(F)(F)F)c1`, the Papp in series [1] stood at 2.3 ×10⁻⁶ cm/s. Besides, the Activity with Rattus norvegicus is recorded as -78%. Besides, in [3], the EC50 is over 25000 nM. In addition, the solubility is 6.6 µg/mL (≈ 15.9 µM) in [6], 16 µg/mL (≈ 38.5 µM) in series [7] and 17 µg/mL (≈ 40.9 µM) in series [8]. In [9], this compound returned a concentration at 24 h of 63 ng/mL.
Turning to `Cn1cc(C(=O)Nc2cnc(-c3ccccc3)c(C(F)(F)F)c2)c(=O)c2ccccc21`, the efflux ratio in [10] was determined as 1.9. Further, the Papp in [1] was found to be 11 ×10⁻⁶ cm/s. Besides, the microsomal CLint in series [2] was under 14 µL/min/mg. For the same compound, the half-maximal effective concentration (EC50) was over 2500 nM in [3] and 2900 nM in [4]. Also, the solubility in series [6] is under 1 µg/mL; in series [7] it was 13 µg/mL (≈ 30.7 µM); in series [8], under 1 µg/mL. Besides, in series [5], the Efficacy turned out to be 170%.
For the compound `CCCCCCCCc1ccc(CCC(N)(CO)CO)cc1`, the Efficacy in series [5] is 115%.
As for `Cn1cc(C(=O)Nc2ccc(-c3ccccn3)c(C(F)(F)F)c2)c(=O)c2cnccc21`, the efflux ratio in series [10] was found to be 1. Also, in [1], the Papp stood at 16 ×10⁻⁶ cm/s. Further, the microsomal CLint in series [2] worked out at 15 µL/min/mg. Besides, the Activity with Rattus norvegicus is -32%. The EC50 in [3] was over 2500 nM; in series [4] it was 200 nM. Also, the results for the solubility in series [6], in [7] and in series [8] were under 1 µg/mL, 6.7 µg/mL (≈ 15.8 µM) and 120 µg/mL (≈ 283 µM), respectively. Further, the Efficacy in series [5] was 100%. The same compound returned a concentration at 24 h in [9] of 150 ng/mL.
Turning to `Cn1cc(C(=O)Nc2ccc(-c3ccccc3)c(C(F)(F)F)c2)c(=O)c2ncccc21`, in [10], the efflux ratio worked out at 1.4. Further, the Papp in series [1] was determined as 16 ×10⁻⁶ cm/s. The microsomal CLint in series [2] is under 14 µL/min/mg. The values for the EC50 in [3] and in [4] were over 2500 nM and 4100 nM, respectively. Further, in [5], the Efficacy came to 86%.
